ChEMBL document CHEMBL4261524, “Succinct synthesis of saturated hydroxy fatty acids and in vitro evaluation of all hydroxylauric acids on FFA1, FFA4 and GPR84” (Medchemcomm, 2017)
Activity calls are given as the source filed them. The rule behind the calls is not given here.

Columns and labels:
[1] = target: T1, Free fatty acid receptor 4 (Homo sapiens, UniProt Q5NUL3); test: Agonist activity at N-terminal FLAG-tagged/C-terminal eYFP-fused human FFA4 receptor expressed in HEK293T cells assessed as induction of beta-arrestin-2 recruitment after 5 mins by BRET assay; type: functional, cell-based
T1 sequence (Q5NUL3 whole entry): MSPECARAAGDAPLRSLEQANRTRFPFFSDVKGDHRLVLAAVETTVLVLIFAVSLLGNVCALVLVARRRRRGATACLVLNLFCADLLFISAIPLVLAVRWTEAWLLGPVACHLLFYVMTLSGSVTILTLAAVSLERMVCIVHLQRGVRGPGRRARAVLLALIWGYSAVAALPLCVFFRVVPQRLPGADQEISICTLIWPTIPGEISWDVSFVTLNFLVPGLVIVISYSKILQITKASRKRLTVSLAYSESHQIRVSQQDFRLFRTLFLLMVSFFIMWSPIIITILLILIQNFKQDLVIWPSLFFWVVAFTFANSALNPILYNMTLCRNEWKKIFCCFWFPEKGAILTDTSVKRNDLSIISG

[2] = target: T2, G-protein coupled receptor 84 (Homo sapiens, UniProt Q9NQS5); test: Agonist activity at N-terminal FLAG-tagged/C-terminal eYFP-fused human GPR84 expressed in CHO cell membranes assessed as inhibition of forskolin-induced cAMP accumulation up to 100 uM preincubated for 20 mins followed by forskolin-induction and measured after 20 mins; type: functional, cell-based
T2 sequence (Q9NQS5 whole entry, the tested form may be a part): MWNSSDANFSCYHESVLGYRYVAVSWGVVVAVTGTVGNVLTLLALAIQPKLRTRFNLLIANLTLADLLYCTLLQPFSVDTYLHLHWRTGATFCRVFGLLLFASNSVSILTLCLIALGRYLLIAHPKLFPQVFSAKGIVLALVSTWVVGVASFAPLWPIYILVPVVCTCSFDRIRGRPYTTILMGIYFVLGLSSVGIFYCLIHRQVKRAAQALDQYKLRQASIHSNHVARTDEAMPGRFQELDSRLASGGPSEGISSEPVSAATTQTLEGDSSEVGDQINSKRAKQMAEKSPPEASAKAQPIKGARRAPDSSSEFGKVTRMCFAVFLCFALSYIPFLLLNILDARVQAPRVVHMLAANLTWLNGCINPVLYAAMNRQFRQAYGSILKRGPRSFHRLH

[3] = target: T2, G-protein coupled receptor 84; test: Agonist activity at N-terminal FLAG-tagged/C-terminal eYFP-fused human GPR84 expressed in CHO cell membranes assessed as inhibition of forskolin-induced cAMP accumulation preincubated for 20 mins followed by forskolin-induction and measured after 20 mins; type: functional, cell-based
[4] = target: T2, G-protein coupled receptor 84; test: Agonist activity at N-terminal FLAG-tagged/C-terminal eYFP-fused human GPR84 expressed in CHO cell membranes assessed as induction of [35S]GTPgammaS binding after 1 hr by liquid scintillation counting method; type: functional
Outline: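 Membranes were prepared from FLAG-GPR84-eYFP-expressing cells by homogenization in 10 mM Tris-HCl pH 7.4 with 0.1 mM EDTA, a 1000 × g spin to clear debris, then a 38 000 × g pellet. 10 μg membrane was incubated 1 h at 30 °C in HEPES/MgCl2/NaCl buffer, pH 7.5, with 0.05% fatty-acid-free BSA, 1 μM GDP and 0.1 nM [35S]GTPγS. Binding was read on GF/C filters by scintillation counting; means ± SEM, n ≥ 3.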

[5] = target: T3, Free fatty acid receptor 1 (Homo sapiens, UniProt O14842); test: Agonist activity at N-terminal FLAG-tagged/C-terminal eYFP-fused human FFA1 receptor expressed in Flp-In T-Rex 293 cells assessed as induction of Ca2+ mobilization after 45 mins by Fura2-AM dye-based fluorescence assay; type: functional, cell-based
T3 sequence (O14842 whole entry, the tested form may be a part): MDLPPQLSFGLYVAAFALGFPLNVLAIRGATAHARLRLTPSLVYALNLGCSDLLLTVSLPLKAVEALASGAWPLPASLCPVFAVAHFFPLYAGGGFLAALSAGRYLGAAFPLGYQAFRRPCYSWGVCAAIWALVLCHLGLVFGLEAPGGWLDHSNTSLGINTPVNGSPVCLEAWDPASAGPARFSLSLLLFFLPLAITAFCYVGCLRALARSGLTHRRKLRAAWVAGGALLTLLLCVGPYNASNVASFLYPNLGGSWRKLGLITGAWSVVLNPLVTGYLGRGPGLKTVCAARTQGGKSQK

[6] = target: T3, Free fatty acid receptor 1; test: Agonist activity at N-terminal FLAG-tagged/C-terminal eYFP-fused human FFA1 receptor expressed in HEK293T cells assessed as induction of beta-arrestin-2 recruitment after 15 mins by BRET assay; type: functional, cell-based
[7] = target: T3, Free fatty acid receptor 1; test: Agonist activity at N-terminal FLAG-tagged/C-terminal eYFP-fused human FFA1 receptor expressed in HEK293T cells assessed as induction of beta-arrestin-2 recruitment at 100 uM after 15 mins by BRET assay relative to control; type: functional, cell-based

EC50 [1] | inhibition [2] | EC50 [3] | EC50 [4] | EC50 [6] | Activity [7] | SMILES | EC50 [5]
7.59 µM | inactive | 8.71 µM | 10.5 µM |  |  | CCCCCCCCCCCC(=O)O [DODECANOATE] | 11.5 µM
> 100 µM |  |  | > 100 µM | > 100 µM |  | CCCCCC(O)CCCCCC(=O)O (centres undefined) | 
> 100 µM |  |  | 5.25 µM | > 100 µM | < 25% | CCCCCCCCCC(O)CC(=O)O (centres undefined) | 
> 100 µM |  |  | 12.9 µM | 6.76 µM |  | CCCCCCCCCCC(O)C(=O)O (centres undefined) | 
1.74 µM |  |  |  |  |  | CCCCCCC(O)CCCCCCCCCCC(=O)O (centres undefined) | 
> 100 µM |  |  | > 100 µM | > 100 µM |  | CCCCC(O)CCCCCCC(=O)O (centres undefined) | 
> 100 µM |  |  | > 100 µM | > 100 µM |  | CC(O)CCCCCCCCCC(=O)O (centres undefined) | 
> 100 µM |  |  | > 100 µM | > 100 µM |  | CCCC(O)CCCCCCCC(=O)O (centres undefined) | 

The next lines start with the compound.

SMILES | EC50 [1] | inhibition [2] | EC50 [3] | EC50 [4] | EC50 [6] | Activity [7] | EC50 [5]
O=C(O)CCCCCCCCCCCO | > 100 µM |  |  | 20.9 µM | > 100 µM |  | 
CCCCCCCCC(O)CCC(=O)O (centres undefined) | > 100 µM |  |  | 38 µM | > 100 µM |  | 
O=C(O)CCCCCCCCCCCCCCCO | 1.7 µM |  |  |  |  |  | 20.9 µM
CCC(O)CCCCCCCCC(=O)O (centres undefined) | > 100 µM |  |  | > 100 µM | > 100 µM |  | 
CCCCCC[C@@H](O)C/C=C\CCCCCCCC(=O)O | 1.32 µM |  |  |  |  |  | 11.5 µM
CCCCCCC(O)CCCCC(=O)O (centres undefined) | > 100 µM |  |  | > 100 µM | 18.6 µM |  | 
CCCCCCCC(O)CCCC(=O)O (centres undefined) | > 100 µM |  |  | > 100 µM | > 100 µM |  | 
